The source of these data is ChEMBL document CHEMBL1914308, “N-fused imidazoles as novel anticancer agents that inhibit catalytic activity of topoisomerase IIα and induce apoptosis in G1/S phase” (J Med Chem, 2011).

Data set [1] deals with HEK293. Briefly: Antimigratory activity against human HEK293 cells at 25 uM after 24 hrs by wound healing assay. Type of data set: functional, cell-based. The essentials:
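Wound healing in HEK 293 monolayer: scratch made with sterile micro tip, cells then cultured with or without 25 μM compound; gap closure followed over time to 24 h. Best of three independent experiments shown.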

The nature of data set [2]: Anticlonogenic activity against african green monkey Vero after 48 hrs by crystal violet staining. Type of data set: ADME, cell-based. The following applies: chlorocebus sabaeus, Vero cells; read-out: LC50. The essentials:
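HEK 293 and Vero cells were grown in DMEM with 10% FBS and 1% penicillin/streptomycin at 37 °C in 5% CO₂. At 60–70% confluence they were exposed for 48 h to a range of concentrations, diluted in DMEM from 100 mM DMSO stocks. Colony survival is expressed as %. Values are mean ± SD of three independent experiments; LC₅₀ is the concentration killing half the cells.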

Data set [3] has as its system HEK293. Briefly: Induction of cell cycle arrest in human HEK293 cells assessed as accumulation at G1 phase at 35 uM after 48 hrs by propidium iodide staining-based FACS analysis (reference value: 61 +/- 0.9%). Type of data set: functional.
Data set [4] relates to HEK293. Briefly: Induction of apoptosis in human HEK293 cells assessed as increase in Bax/Bcl-XL ratio at 15 to 25 uM after 48 hrs by Western blot analysis. Type of data set: functional, cell-based. The essentials:
(§1)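 Whole-cell extracts from HEK 293 cells after 48 h at graded concentrations, Western blotted for caspase-3, Bax, Bcl-XL and PARP (cleaved 86 kDa fragment); β-actin as loading control.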
(In general: A western blot detects proteins with antibodies after separation by electrophoresis.)

Data set [5] concerns HEK293. Briefly: Cytotoxicity against human HEK293 cells assessed as cell survival after 48 hrs by MTT assay. Type of data set: functional. To be noted: HEK293, 48 h, read-out: LC50 (the source's name). The essentials:
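HEK 293 cells were cultured in DMEM with 10% FBS and antibiotics at 37 °C in 5% CO₂. At 60–70% confluence they were treated for 48 h with various concentrations, diluted in DMEM from 100 mM DMSO stocks. Survival was read by MTT. LC₅₀ is the concentration killing 50% of cells. Data are mean ± SD of three independent experiments.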

The target of data set [6] is T1, DNA topoisomerase 2-alpha (Homo sapiens, UniProt P11388). Briefly: Inhibition of topoisomerase 2 alpha-mediated DNA relaxation activity in human HEK293 cells assessed as increase in supercoiled DNA at 35 uM after 3 to 4 hrs by agarose gel electrophoresis in presence of 20 to 250 mM ATP. Type of data set: cell-based.
The target of data set [7] is T1, DNA topoisomerase 2-alpha. Briefly: Inhibition of topoisomerase 2 alpha-mediated DNA relaxation activity in human HEK293 cells assessed as increase in supercoiled DNA at 35 uM […] by agarose gel electrophoresis. Type of data set: cell-based.
Data set [8] deals with T1, DNA topoisomerase 2-alpha. Briefly: Competitive inhibition of human topoisomerase-2 alpha-ATPase activity by Lineweaver-Burk assay in presence of 200 to 520 uM ATP. In outline:
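Compound at 0, 50, 100, 150 μM, each with ATP at 200–520 μM; 20 min at 37 °C. Released phosphate read by malachite green at OD 620 nm; Lineweaver–Burk analysis, Ki from slope replot.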

Data set [9] deals with HEK293. Briefly: Induction of apoptosis in human HEK293 cells assessed as increase in apoptotic nuclei at 25 uM after 48 hrs by DAPI staining-based fluorescence microscopic analysis. Type of data set: functional. In outline:
(§2)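 HEK 293 cells exposed 48 h to 0, 15, 25 or 35 μM, nuclei stained with DAPI and apoptotic nuclei counted by fluorescence imaging; three replicates.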

The target of data set [10] is T1, DNA topoisomerase 2-alpha. Briefly: Inhibition of etoposide poisoning activity against human recombinant DNA topoisomerase 2alpha assessed as enhancement of in relaxation of supercoiled plasmid pBR322 DNA at 200 uM after 30 mins by agarose gel electrophoresis in presence of etoposide.
Data set [11] relates to HEK293. Briefly: Induction of apoptosis in human HEK293 cells assessed as apoptotic cells at 35 uM after 48 hrs by propidium iodide staining-based FACS analysis (reference value: 4.88 +/- 0.8%). Type of data set: functional. A general note: A flow cytometer gives signals particle by particle.
Data set [12] deals with HEK293. Briefly: Induction of apoptosis in human HEK293 cells assessed as increase in PARP cleavage product at 15 to 25 uM after 48 hrs by Western blot analysis. Type of data set: functional, cell-based. In outline: as §1
Data set [13] in a line: Cytotoxicity activity against african green monkey Vero assessed as cell survival at 100 uM after 48 hrs by MTT assay. Type of data set: cell-based. To be noted: chlorocebus sabaeus, Vero cells; read-out: Activity. In outline: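 MTT survival of HEK 293 and Vero cells after 48 h with compound at graded concentrations. DMEM, 10% FBS, 37 °C, 5% CO2; dilutions in DMEM from 100 mM DMSO stock, added at 60–70% confluence. Mean ± SD of three independent experiments.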
In general terms: Formazan colour is commonly taken as a measure of viable cells.

Data set [14] has as its system HEK293. Briefly: Induction of cell cycle arrest in human HEK293 cells assessed as accumulation at G1 phase at 15 uM after 48 hrs by propidium iodide staining-based FACS analysis (reference value: 61 +/- 0.9%). Type of data set: functional.
Data set [15] concerns HEK293. Briefly: Induction of cell cycle arrest in human HEK293 cells assessed as accumulation at S phase at 15 uM after 48 hrs by propidium iodide staining-based FACS analysis (reference value: 16.91 +/- 1.0%). Type of data set: functional.
The target of data set [16] is T1, DNA topoisomerase 2-alpha. Briefly: Inhibition of human topoisomerase 2 alpha-mediated unwinding of supercoiled DNA assessed as DNA intercalation at 100 uM by agarose gel electrophoresis. In outline: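 250 ng negatively supercoiled E. coli plasmid incubated 20 min at 37 °C with 1 μg/mL ethidium bromide (intercalator control), 100 μM etoposide or test compound; run on 1% agarose in TAE without EtBr, then post-stained with 0.5 μg/mL EtBr; mobility retardation scored.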

The subject of data set [17] is Vero. Briefly: Anticlonogenic activity against african green monkey Vero cells assessed as inhibition of colony formation of cells at 20 to 100 uM after 48 hrs by crystal violet staining. Type of data set: cell-based. To be noted: chlorocebus sabaeus. In outline:
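Clonogenic survival in HEK 293 and Vero cells, 48 h exposure at graded concentrations; % survival plotted; mean ± SD of three independent experiments. Cells grown in DMEM with 10% FBS and 1% antibiotic at 37 °C, 5% CO2; compound diluted from 100 mM DMSO stock into DMEM, added at 60–70% confluence.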

In data set [18] the test system is HEK293. Briefly: Induction of apoptosis in human HEK293 cells assessed as increase in apoptotic nuclei at 35 uM after 48 hrs by DAPI staining-based fluorescence microscopic analysis. Type of data set: functional. The essentials: as §2
For data set [19], the system named is HEK293. Briefly: Induction of apoptosis in human HEK293 cells assessed as decrease in Bcl-XL protein expression at 15 to 25 uM after 48 hrs by Western blot analysis. Type of data set: functional, cell-based. The essentials: as §1
The test system of data set [20] is HEK293. Briefly: Induction of apoptosis in human HEK293 cells assessed as increase in caspase 3 expression at 15 to 25 uM after 48 hrs by Western blot analysis. Type of data set: functional, cell-based. The essentials:
as §1

Data set [21] deals with MCF7. Briefly: Cytotoxicity against human MCF7 cells assessed as cell survival at 15 uM after 48 hrs by MTT assay. Type of data set: functional. The following applies: MCF7, 48 h, read-out: Activity. In outline: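 MTT survival of MCF 7 breast cancer cells, with MCF 10A as normal comparator; 48 h exposure. MCF 7 in DMEM with 10% FBS; MCF 10A in DMEM/F-12 with 10% FBS plus hydrocortisone, cholera toxin, insulin, EGF and L-glutamine. Mean ± SD of three independent experiments.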

Data set [22] in a line: Cytotoxicity against human MCF10A cells assessed as cell survival at 100 uM after 48 hrs by MTT assay. The following applies: read-out: Survival. Type of data set: cell-based, MCF-10A.

Calls of active or inactive are those of the source. The calls are words filed in the database; no cut-off is given here. A value given as a limit tells only on which side of the number the result lay.

T1 sequence (P11388 whole entry): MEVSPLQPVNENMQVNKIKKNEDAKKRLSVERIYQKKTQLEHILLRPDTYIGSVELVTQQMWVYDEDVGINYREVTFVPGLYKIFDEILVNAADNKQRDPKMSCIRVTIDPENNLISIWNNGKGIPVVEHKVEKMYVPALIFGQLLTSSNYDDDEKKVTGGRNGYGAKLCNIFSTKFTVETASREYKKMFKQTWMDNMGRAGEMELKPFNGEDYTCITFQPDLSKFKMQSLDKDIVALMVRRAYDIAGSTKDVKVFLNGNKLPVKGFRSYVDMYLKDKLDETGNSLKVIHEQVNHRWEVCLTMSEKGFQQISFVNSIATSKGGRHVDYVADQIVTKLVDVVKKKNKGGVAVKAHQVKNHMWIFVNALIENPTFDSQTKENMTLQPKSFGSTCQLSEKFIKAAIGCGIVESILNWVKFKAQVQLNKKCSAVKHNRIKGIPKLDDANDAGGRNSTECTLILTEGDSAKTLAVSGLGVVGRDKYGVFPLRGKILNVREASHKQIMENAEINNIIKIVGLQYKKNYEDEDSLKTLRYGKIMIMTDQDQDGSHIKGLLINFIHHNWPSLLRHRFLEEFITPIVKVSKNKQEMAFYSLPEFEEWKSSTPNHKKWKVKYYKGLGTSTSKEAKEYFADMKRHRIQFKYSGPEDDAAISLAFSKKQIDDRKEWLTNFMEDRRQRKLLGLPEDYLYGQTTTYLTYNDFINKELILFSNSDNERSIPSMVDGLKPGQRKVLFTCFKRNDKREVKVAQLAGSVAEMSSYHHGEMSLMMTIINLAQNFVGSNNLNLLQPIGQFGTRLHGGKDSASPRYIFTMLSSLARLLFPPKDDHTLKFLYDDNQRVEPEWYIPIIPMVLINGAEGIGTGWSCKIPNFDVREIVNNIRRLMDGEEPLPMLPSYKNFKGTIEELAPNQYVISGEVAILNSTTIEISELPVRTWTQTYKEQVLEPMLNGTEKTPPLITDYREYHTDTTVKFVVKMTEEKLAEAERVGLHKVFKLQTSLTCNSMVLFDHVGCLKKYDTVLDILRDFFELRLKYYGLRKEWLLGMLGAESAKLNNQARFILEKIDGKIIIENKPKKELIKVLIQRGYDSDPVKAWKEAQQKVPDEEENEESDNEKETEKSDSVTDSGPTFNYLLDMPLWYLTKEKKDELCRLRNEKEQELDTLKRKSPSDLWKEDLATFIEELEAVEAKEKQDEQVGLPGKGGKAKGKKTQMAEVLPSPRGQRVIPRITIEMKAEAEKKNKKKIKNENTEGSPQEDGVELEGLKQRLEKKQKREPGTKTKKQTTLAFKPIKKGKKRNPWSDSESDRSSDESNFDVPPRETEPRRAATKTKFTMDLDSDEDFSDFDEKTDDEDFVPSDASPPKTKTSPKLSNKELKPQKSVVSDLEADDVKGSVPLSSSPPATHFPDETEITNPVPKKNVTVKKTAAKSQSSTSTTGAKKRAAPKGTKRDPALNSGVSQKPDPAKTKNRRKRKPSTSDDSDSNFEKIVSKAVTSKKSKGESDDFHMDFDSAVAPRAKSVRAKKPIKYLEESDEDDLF

For `CC(C)(C)Nc1c(-c2ccc(C(=O)O)cc2)nc2ccccn12`, the outcome in data set [1], in data set [4], in [12], in data set [19] and in data set [20] was Active. The CC50 at 48 h in [2] came out at 98 µM. Besides, the Activity was 21.52% in [3]; 40% in data set [9]; 49.29% in data set [11]; 34.64% in data set [14]; 13.92% in data set [15]; 80% in data set [18]. Also, in [5], the CC50 turned out to be 12 µM. The inhibition result in data set [6], in data set [10] and in [16] was “inactive” in each case. Besides, in data set [7], the inhibition entry is “Active”. Moreover, the Ki in data set [8] is 75 µM. Moreover, the values for the viability at 48 h, 100 µM in [13] and in [22] were below 50% and 75%, respectively. In data set [17], the “inhibition (INH)” value is recorded as “Dose-dependent effect”. In addition, in [21], the viability at 15 µM came to 50%.

As usually defined, the Ki is a dissociation constant, usually derived from enzyme kinetics or from competition with a known ligand.
